From ChEMBL document CHEMBL1150203, “Antimicrobial diterpenes of Croton sonderianus, 1. Hardwickic and 3,4-secotrachylobanoic acids” (1991)
Converted amounts (≈) assume the structure as drawn. The source made the active and inactive calls. No cut-off for these calls is given here.

Legend:
Saccharomyces cerevisiae [1] = assay: Antifungal activity against Saccharomyces cerevisiae ATCC 9763 at 1 mg/ml after 72 hrs by agar-well diffusion assay; format: functional; conditions: for zone of inhibition at 1000 µg/mL: ATCC 9763, 72 h, read-out: IZ
How it was run: (§1)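 Fungi and yeasts streaked on mycophil agar from broth culture diluted 1:10 in sterile water; 100 μl of compound at 1 mg/ml placed in 11 mm cork-borer wells; plates held at 30°. Inhibition zone width (mm) recorded at 48 and 72 h and coded – to ++++ (1–2, 3–6, 7–12, >13 mm); amphotericin B positive control.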

Helminthosporium [2] = assay: Antifungal activity against Helminthosporium ATCC 4671 at 1 mg/ml after 48 hrs by agar-well diffusion assay; format: functional; conditions: ATCC 4671, 48 h, read-out: IZ; how it was run: as §1
Trametes sanguinea [3] = assay: Antifungal activity against Polyporus sanguineus ATCC 16422 at 1 mg/ml after 72 hrs by agar-well diffusion assay; format: functional; conditions: for zone of inhibition at 1000 µg/mL: ATCC 16422, 72 h, read-out: IZ; how it was run: as §1
[4] = tested on: Trichophyton mentagrophytes; assay: Antifungal activity against Trichophyton mentagrophytes ATCC 9972 at 1 mg/ml after 72 hrs by agar-well diffusion assay; format: functional; conditions: ATCC 9972, 72 h, read-out: IZ; how it was run: as §1
Trametes sanguinea [5] = assay: Antifungal activity against Polyporus sanguineus ATCC 16422 at 1 mg/ml after 48 hrs by agar-well diffusion assay; format: functional; conditions: for zone of inhibition at 1000 µg/mL: ATCC 16422, 48 h, read-out: IZ; how it was run: as §1
Saccharomyces cerevisiae [6] = assay: Antifungal activity against Saccharomyces cerevisiae ATCC 9763 after 24 hrs by twofold serial dilution method; format: functional; conditions: ATCC 9763, 24 h
Candida albicans [7] = assay: Antifungal activity against Candida albicans ATCC 10231 at 1 mg/ml after 72 hrs by agar-well diffusion assay; format: functional; conditions: ATCC 10231, 72 h, read-out: IZ; how it was run: as §1
Candida albicans [8] = assay: Antifungal activity against Candida albicans ATCC 10231 at 1 mg/ml after 48 hrs by agar-well diffusion assay; format: functional; conditions: ATCC 10231, 48 h, read-out: IZ; how it was run: as §1
Saccharomyces cerevisiae [9] = assay: Antifungal activity against Saccharomyces cerevisiae ATCC 9763 after 48 hrs by twofold serial dilution method; format: functional; conditions: ATCC 9763, 48 h
Saccharomyces cerevisiae [10] = assay: Antifungal activity against Saccharomyces cerevisiae ATCC 9763 at 1 mg/ml after 48 hrs by agar-well diffusion assay; format: functional; conditions: for zone of inhibition at 1000 µg/mL: ATCC 9763, 48 h, read-out: IZ; how it was run: as §1
[11] = tested on: Trichophyton mentagrophytes; assay: Antifungal activity against Trichophyton mentagrophytes ATCC 9972 after 48 hrs by twofold serial dilution method; format: functional; conditions: ATCC 9972, 48 h
Helminthosporium [12] = assay: Antifungal activity against Helminthosporium ATCC 4671 at 1 mg/ml after 72 hrs by agar-well diffusion assay; format: functional; conditions: for zone of inhibition at 1000 µg/mL: ATCC 4671, 72 h, read-out: IZ; how it was run: as §1
Aspergillus niger [13] = assay: Antifungal activity against Aspergillus niger ATCC 16888 at 1 mg/ml after 48 hrs by agar-well diffusion assay; format: functional; how it was run: as §1
[14] = tested on: Trichophyton mentagrophytes; assay: Antifungal activity against Trichophyton mentagrophytes ATCC 9972 after 24 hrs by twofold serial dilution method; format: functional; conditions: ATCC 9972, 24 h
[15] = tested on: Trichophyton mentagrophytes; assay: Antifungal activity against Trichophyton mentagrophytes ATCC 9972 at 1 mg/ml after 48 hrs by agar-well diffusion assay; format: functional; conditions: ATCC 9972, 48 h, read-out: IZ; how it was run: as §1
Aspergillus niger [16] = assay: Antifungal activity against Aspergillus niger ATCC 16888 at 1 mg/ml after 72 hrs by agar-well diffusion assay; format: functional; how it was run: as §1
Bacillus subtilis [17] = assay: Antibacterial activity against Bacillus subtilis ATCC 6633 after 48 hrs by twofold serial dilution method; format: functional; conditions: ATCC 6633, 48 h
Bacillus subtilis [18] = assay: Antibacterial activity against Bacillus subtilis ATCC 6633 after 24 hrs by twofold serial dilution method; format: functional; conditions: ATCC 6633, 24 h
Escherichia coli [19] = assay: Antibacterial activity against Escherichia coli ATCC 10536 at 1 mg/ml after 48 hrs by agar-well diffusion assay; format: functional
How it was run: (§2)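 Agar-well diffusion on eugon agar, bacteria streaked by quadrant method from broth culture diluted 1:10 in sterile water; 11 mm wells given 100 μl of compound at 1 mg/ml; 37° incubation. Zone width (mm) read at 24 and 48 h, coded –, + (1–2), ++ (3–6), +++ (7–12), ++++ (>13); streptomycin sulfate positive control.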

Bacillus subtilis [20] = assay: Antibacterial activity against Bacillus subtilis ATCC 6633 at 1 mg/ml after 24 hrs by agar-well diffusion assay; format: functional; conditions: ATCC 6633, 24 h, read-out: IZ; how it was run: as §2
Staphylococcus aureus [21] = assay: Antibacterial activity against Staphylococcus aureus ATCC 6538 at 1 mg/ml after 24 hrs by agar-well diffusion assay; format: functional; conditions: ATCC 6538, 24 h, read-out: IZ; how it was run: as §2
[22] = tested on: Mycolicibacterium smegmatis; assay: Antibacterial activity against Mycobacterium smegmatis ATCC 607 at 1 mg/ml after 48 hrs by agar-well diffusion assay; conditions: ATCC 607, 48 h, read-out: IZ
Pseudomonas aeruginosa [23] = assay: Antibacterial activity against Pseudomonas aeruginosa ATCC 15442 at 1 mg/ml after 24 hrs by agar-well diffusion assay; format: functional; how it was run: as §2
Staphylococcus aureus [24] = assay: Antibacterial activity against Staphylococcus aureus ATCC 6538 at 1 mg/ml after 48 hrs by agar-well diffusion assay; format: functional; conditions: ATCC 6538, 48 h, read-out: IZ; how it was run: as §2
Bacillus subtilis [25] = assay: Antibacterial activity against Bacillus subtilis ATCC 6633 at 1 mg/ml after 48 hrs by agar-well diffusion assay; format: functional; conditions: ATCC 6633, 48 h, read-out: IZ; how it was run: as §2
Pseudomonas aeruginosa [26] = assay: Antibacterial activity against Pseudomonas aeruginosa ATCC 15442 at 1 mg/ml after 48 hrs by agar-well diffusion assay; format: functional; how it was run: as §2
[27] = tested on: Mycolicibacterium smegmatis; assay: Antibacterial activity against Mycobacterium smegmatis ATCC 607 at 1 mg/ml after 48 hrs by agar-well diffusion assay; format: functional; conditions: ATCC 607, 48 h, read-out: IZ
How it was run: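 Quadrant-streaked eugon agar plates (broth culture diluted 1:10 in water) with 11 mm wells receiving 100 μl of 1 mg/ml compound, incubated at 37°; inhibition zone width in mm scored at 48 h and 72 h as –, +, ++, +++, ++++ (1–2, 3–6, 7–12, >13 mm); streptomycin sulfate control.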

Escherichia coli [28] = assay: Antibacterial activity against Escherichia coli ATCC 10536 at 1 mg/ml after 24 hrs by agar-well diffusion assay; format: functional; how it was run: as §2

MIC (Bacillus subtilis [17])	MIC (Bacillus subtilis [18])	Compound	zone of inhibition at 1000 µg/mL (Helminthosporium [2])	zone of inhibition at 1000 µg/mL [4]	zone of inhibition at 1000 µg/mL (Candida albicans [7])	zone of inhibition at 1000 µg/mL (Candida albicans [8])	zone of inhibition at 1000 µg/mL (Helminthosporium [12])	zone of inhibition at 1000 µg/mL [15]	inhibition zone (IZ) (Escherichia coli [19])	zone of inhibition at 1000 µg/mL (Bacillus subtilis [20])	zone of inhibition at 1000 µg/mL (Staphylococcus aureus [21])	zone of inhibition at 1000 µg/mL [22]	inhibition zone (IZ) (Pseudomonas aeruginosa [23])	zone of inhibition at 1000 µg/mL (Staphylococcus aureus [24])	zone of inhibition at 1000 µg/mL (Bacillus subtilis [25])	inhibition zone (IZ) (Pseudomonas aeruginosa [26])	zone of inhibition at 1000 µg/mL [27]	inhibition zone (IZ) (Aspergillus niger [13])	inhibition zone (IZ) (Escherichia coli [28])	inhibition zone (IZ) (Aspergillus niger [16])	further results
–	–	C[C@@H]1[C@H](O)[C@@H](C)/C=C/C=C/C=C/C=C/C=C/C=C/C=C/[C@H](O[C@@H]2O[C@H](C)[C@@H](O)[C@H](N)[C@@H]2O)C[C@@H]2O[C@](O)(C[C@@H](O)C[C@@H](O)[C@H](O)CC[C@@H](O)C[C@@H](O)CC(=O)O[C@H]1C)C[C@H](O)[C@H]2C(=O)O [AMPHOTERICIN B]	> 12 mm	7 mm	7 mm	7 mm	> 12 mm	7 mm	–	–	–	–	–	–	–	–	–	–	–	–	zone of inhibition at 1000 µg/mL (Saccharomyces cerevisiae [1]): 7 mm; zone of inhibition at 1000 µg/mL (Trametes sanguinea [3]): > 12 mm; zone of inhibition at 1000 µg/mL (Trametes sanguinea [5]): > 12 mm; MIC (Saccharomyces cerevisiae [6]): 6.25 µg/mL (≈ 6.76 µM); MIC (Saccharomyces cerevisiae [9]): 12.5 µg/mL (≈ 13.5 µM); zone of inhibition at 1000 µg/mL (Saccharomyces cerevisiae [10]): 7 mm; MIC [11]: 0.78 µg/mL (≈ 0.844 µM); zone of inhibition at 1000 µg/mL (Aspergillus niger [13]; ATCC 16888, 48 h, read-out: IZ): 7 mm; MIC [14]: 0.78 µg/mL (≈ 0.844 µM); zone of inhibition at 1000 µg/mL (Aspergillus niger [16]; ATCC 16888, 72 h, read-out: IZ): 7 mm
3.12 µg/mL (≈ 5.36 µM)	3.12 µg/mL (≈ 5.36 µM)	CN[C@@H]1[C@H](O[C@H]2[C@H](O[C@H]3[C@H](O)[C@@H](O)[C@H](N=C(N)N)[C@@H](O)[C@@H]3N=C(N)N)O[C@@H](C)[C@]2(O)C=O)O[C@@H](CO)[C@H](O)[C@H]1O [STREPTOMYCIN]	–	–	–	–	–	–	–	–	–	–	–	–	–	–	–	–	–	–	–
–	–	C[C@@H]1CC[C@@]2(C)C(CO)=CCC[C@@H]2[C@@]1(C)CCc1ccoc1 [HARDWICKIOL]	3 mm	3 mm	7 mm	3 mm	1 mm	7 mm	inactive	3 mm	3 mm	7 mm	inactive	3 mm	3 mm	inactive	7 mm	inactive	inactive	inactive	zone of inhibition at 1000 µg/mL (Saccharomyces cerevisiae [1]): 3 mm; inhibition zone (IZ) (Trametes sanguinea [3]): inactive; inhibition zone (IZ) (Trametes sanguinea [5]): inactive; zone of inhibition at 1000 µg/mL (Saccharomyces cerevisiae [10]): 3 mm
1.56 µg/mL (≈ 4.93 µM)	0.78 µg/mL (≈ 2.46 µM)	C[C@@H]1CC[C@@]2(C)C(C(=O)O)=CCC[C@@H]2[C@@]1(C)CCc1ccoc1	3 mm	3 mm	3 mm	1 mm	3 mm	7 mm	inactive	7 mm	3 mm	7 mm	inactive	3 mm	7 mm	inactive	7 mm	inactive	inactive	inactive	inhibition zone (IZ) (Saccharomyces cerevisiae [1]): inactive; inhibition zone (IZ) (Trametes sanguinea [3]): inactive; inhibition zone (IZ) (Trametes sanguinea [5]): inactive; inhibition zone (IZ) (Saccharomyces cerevisiae [10]): inactive; MIC [11]: 25 µg/mL (≈ 79 µM); MIC [14]: 25 µg/mL (≈ 79 µM)
25 µg/mL (≈ 82.7 µM)	25 µg/mL (≈ 82.7 µM)	C=C(C)[C@@H]1CC[C@@]23C[C@@H]4[C@@H](C[C@H]2[C@]1(C)CCC(=O)O)[C@@]4(C)C3	1 mm	1 mm	3 mm	3 mm	–	3 mm	inactive	> 12 mm	7 mm	7 mm	inactive	7 mm	7 mm	inactive	7 mm	inactive	inactive	inactive	inhibition zone (IZ) (Saccharomyces cerevisiae [1]): inactive; zone of inhibition at 1000 µg/mL (Trametes sanguinea [3]): 1 mm; zone of inhibition at 1000 µg/mL (Trametes sanguinea [5]): 3 mm; MIC (Saccharomyces cerevisiae [6]): 100 µg/mL (≈ 331 µM); MIC (Saccharomyces cerevisiae [9]): 100 µg/mL (≈ 331 µM); inhibition zone (IZ) (Saccharomyces cerevisiae [10]): inactive; inhibition zone (IZ) (Helminthosporium [12]): inactive
